# How the values were obtained:
# Details in all cases: stereoisomer not certain
# [1] = biological target: T1, OR51E1 (Homo sapiens) (UniProt Q8TCB6)
# T1 sequence (whole entry): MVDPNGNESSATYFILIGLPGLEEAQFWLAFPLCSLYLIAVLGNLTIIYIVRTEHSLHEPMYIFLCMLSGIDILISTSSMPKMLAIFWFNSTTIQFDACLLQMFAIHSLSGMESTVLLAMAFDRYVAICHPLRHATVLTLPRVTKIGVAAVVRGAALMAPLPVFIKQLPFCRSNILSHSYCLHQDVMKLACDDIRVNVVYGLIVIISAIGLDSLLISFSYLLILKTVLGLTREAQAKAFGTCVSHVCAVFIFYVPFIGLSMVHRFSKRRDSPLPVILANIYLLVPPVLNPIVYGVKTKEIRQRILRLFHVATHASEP
# Method in brief: (§1)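 Each receptor–molecule pair is labelled responsive or non-responsive (inactive) according to whether the original authors judged the measured signal statistically different from baseline. The data were taken from the main text and supplementary material of published papers and checked for typos and inconsistencies. Assay methods differed by source, with transient luciferase assays in mammalian cell lines being common.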
# [2] = biological target: T2, OR51E2 (Homo sapiens) (UniProt Q9H255)
# T2 sequence (whole entry): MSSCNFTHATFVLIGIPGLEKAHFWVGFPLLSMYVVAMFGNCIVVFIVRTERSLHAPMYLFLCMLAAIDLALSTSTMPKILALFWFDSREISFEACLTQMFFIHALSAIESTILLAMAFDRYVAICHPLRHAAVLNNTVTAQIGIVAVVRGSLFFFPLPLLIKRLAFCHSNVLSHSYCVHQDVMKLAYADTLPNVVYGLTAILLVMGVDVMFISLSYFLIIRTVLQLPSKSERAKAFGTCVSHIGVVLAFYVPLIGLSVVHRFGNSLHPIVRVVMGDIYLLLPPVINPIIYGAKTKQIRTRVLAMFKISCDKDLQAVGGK
# Method in brief: as §1
# [3] = biological target: T3, OR51B5 (Homo sapiens) (UniProt Q9H339)
# T3 sequence (whole entry): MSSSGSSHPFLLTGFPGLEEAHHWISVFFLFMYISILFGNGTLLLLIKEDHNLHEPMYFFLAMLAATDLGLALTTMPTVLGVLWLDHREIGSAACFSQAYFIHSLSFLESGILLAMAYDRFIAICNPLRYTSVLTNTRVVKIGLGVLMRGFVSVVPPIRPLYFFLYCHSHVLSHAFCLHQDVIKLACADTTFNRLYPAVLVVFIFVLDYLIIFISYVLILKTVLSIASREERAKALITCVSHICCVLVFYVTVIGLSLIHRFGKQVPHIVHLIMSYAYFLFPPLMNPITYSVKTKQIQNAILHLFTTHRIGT
# Method in brief: as §1
# 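Note: active if original authors judged signal statistically different from baseline.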
SMILES,odorant receptor agonist call [1],odorant receptor agonist call [2],odorant receptor agonist call [3]
CCCCCCCCS,inactive,inactive,–
Cc1ccc(C(C)C)cc1,–,–,inactive
O=c1ccc2ccccc2o1,inactive,inactive,inactive
CCCCCCCCCC(=O)OC,–,–,inactive
CCCCCCCCCCCCO,–,–,inactive
CC1=CCC2CC1C2(C)C (stereo unspecified),–,–,inactive
CCCO,–,–,inactive
CCC(C)CC(=O)O (stereo unspecified),active,–,–
CC(=O)O,–,–,inactive
CCCCCCCCCCCCCCCCCC(=O)OC,–,–,inactive
CCCCCCCCCC(=O)OCC,–,–,inactive
CCCCCCCCCCCC(=O)O,inactive,–,active
CCCCCCCCCCCCCCCC(=O)[O-].[H+],inactive,–,inactive
CCCCCCO,inactive,inactive,–
CC(C)=CCCC(C)CCO (stereo unspecified),inactive,inactive,–
CCCCCOC(=O)CCCCC,inactive,inactive,–
CC(=O)C=CC1=C(C)CCCC1(C)C,–,inactive,–
CCC(C(=O)O)c1ccccc1 (stereo unspecified),inactive,inactive,–
c1ccccc1,inactive,inactive,–
CCCC(=O)C(C)=O,inactive,inactive,–
O=C1CCOc2ccccc21,inactive,inactive,–
O=C1Cc2ccccc2O1,inactive,inactive,–
CCCCCCOC(C)=O,inactive,inactive,–
CCCCCCCC(C)=O,inactive,inactive,–

SMILES,odorant receptor agonist call [1],odorant receptor agonist call [2],odorant receptor agonist call [3]
CC12CCC(CC1=O)C2(C)C (stereo unspecified),inactive,inactive,–
CCCCOC=O,inactive,inactive,–
CCCCCC(=O)CC,inactive,inactive,–
CCCCCCCO,inactive,inactive,–
CCCCOC(=O)C(C)OC(=O)CCC (stereo unspecified),active,inactive,–
CCCCCCCCCCO,inactive,inactive,–
CCCCCCCCCC(=O)[O-].[H+],inactive,inactive,–
O=C(c1ccccc1)c1ccccc1,inactive,inactive,–
CC(=O)OCC=C(C)C,inactive,inactive,–
COc1cc(C(=O)O)ccc1O,inactive,inactive,–
CCC(=O)C(=O)CC,inactive,inactive,–
CC(=O)OCc1ccccc1,inactive,inactive,–
CCCCCCCCCS,inactive,inactive,–
CCCCC(C)=O,inactive,inactive,–
CCCCC(=O)O,–,inactive,–
CCCCCC=O,inactive,inactive,–
CCCCCCC(C)=O,inactive,inactive,–
CCCCCO,inactive,inactive,–
CC(=O)Oc1ccccc1,inactive,inactive,–
C=CCOC(=O)CCCCCC,inactive,inactive,–
CCOC(=O)C(C)C,inactive,inactive,–
CCCCCCCCCO,inactive,inactive,–
C=C(C)C1CCC(C)C(=O)C1 (stereo unspecified),inactive,inactive,–
CCCCCC1=C(C)CCC1=O,inactive,inactive,–

# Reference: the M2OR odorant receptor database
